CHRM4 agonist – human M4 muscarinic receptor agonists, primary screen, CHO-K1 cells, Fluo-8 calcium fluorescence; Muscarinic acetylcholine receptor M4 (Homo sapiens), P08173; CHO-K1 hM4/Gqi5; vehicle 0%, full acetylcholine response 100%; activation, % at 3 µM; 360,000 compounds, 0.14% hits; AID 624127, 2012;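 active = activation above the run mean over all test wells plus 3 SD, cut at about 32% in these data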;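 note: peak over basal fluorescence ratio per well then scaled between controls; 0% = DMSO wells and 100% = acetylcholine at EC100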
Target sequence (P08173 whole entry, looked up): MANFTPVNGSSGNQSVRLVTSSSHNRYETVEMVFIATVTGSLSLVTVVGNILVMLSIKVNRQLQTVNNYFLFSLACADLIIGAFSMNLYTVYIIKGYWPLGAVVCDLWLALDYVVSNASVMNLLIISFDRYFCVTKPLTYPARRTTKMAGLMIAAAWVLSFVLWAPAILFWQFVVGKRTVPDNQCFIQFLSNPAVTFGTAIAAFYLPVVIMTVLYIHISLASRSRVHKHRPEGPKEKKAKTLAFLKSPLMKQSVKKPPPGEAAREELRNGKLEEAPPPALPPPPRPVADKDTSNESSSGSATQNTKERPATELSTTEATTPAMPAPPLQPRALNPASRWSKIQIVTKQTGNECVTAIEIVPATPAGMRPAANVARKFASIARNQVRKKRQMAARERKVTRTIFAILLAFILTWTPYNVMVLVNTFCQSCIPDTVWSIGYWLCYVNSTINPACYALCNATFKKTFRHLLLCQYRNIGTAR
CHRM4 antagonist – human M4 muscarinic receptor antagonists, primary screen, CHO cells, Fluo-8 calcium fluorescence | Muscarinic acetylcholine receptor M4 (Homo sapiens), P08173 | CHO-hM4 cells, ACh EC80 | inhibition, % at 3 µM | 360,000 compounds, 0.73% hits;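 active = inhibition above its plate's cutoff, the mean inhibition of sample wells plus 3 SD, cut at about 27% in these data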;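 note: 0% = acetylcholine EC80 with DMSO and 100% = DMSO without agonist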
CHRM5 antagonist – human M5 muscarinic receptor antagonists, primary screen, CHO cells, Fluo-8 calcium fluorescence. AID 624040, 2012. inhibition, % at 3 µM. 360,000 compounds, 0.59% hits. Muscarinic acetylcholine receptor M5 (Homo sapiens), P08912. CHO-hM5 cells, ACh EC80;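 active = inhibition above a per-plate cutoff, the mean of that plate's test compounds plus 3 SD, cut at about 27% in these data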;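 note: 0% = acetylcholine EC80 with DMSO and 100% = DMSO without agonist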
CHRM5 PAM – human M5 muscarinic receptor positive allosteric modulators, primary screen, CHO-K1 cells, Fluo-8 calcium fluorescence | Muscarinic acetylcholine receptor M5 (Homo sapiens), P08912 | AID 624038, 2012 | CHO-K1 hM5, ACh EC20 PAM; 0% = ACh EC20, 100% = ACh EC100 | activation, % at 3 µM | 360,000 compounds, 0.3% hits;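 active = activation above the run cutoff, the mean activation of all test compounds plus 3 SD, cut at about 18% in these data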
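Assay system: CHO-K1 hM5 cells. Also added: acetylcholine at EC20 concentration, added after compound. Dosing: 3 µM, single dose. Times: compound preincubation 140 s before EC20 acetylcholine addition. Signal: Fluo-8 calcium fluorescence. Measure: % activation relative to EC20 and EC100 ACh responses. Repeats: singlicate, one well per test compound.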
M4 PAM – human M4 muscarinic receptor positive allosteric modulators, primary screen, CHO-K1 cells, Fluo-8 calcium fluorescence. CHO-K1 hM4/Gqi5, ACh EC20; 0% = ACh EC20, 100% = maximal ACh. activation, % at 3 µM. AID 624126, 2012. 360,000 compounds, 0.4% hits. Muscarinic acetylcholine receptor M4 (Homo sapiens), P08173;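 active = activation above its plate's cutoff, the mean activation of sample wells plus 3 SD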
M5 ag – human M5 muscarinic receptor agonists, primary screen, CHO-K1 cells, Fluo-8 calcium fluorescence; Muscarinic acetylcholine receptor M5 (Homo sapiens), P08912; CHO-K1 hM5 cells; 0% DMSO wells, 100% maximal acetylcholine response; activation, % at 3 µM; 360,000 compounds, 0.19% hits;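 active = activation above the run's mean over test compounds plus 3 SD, cut at about 23% in these data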;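 note: signal is peak over basal fluorescence ratio across the kinetic read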
* hit, by the source's call. Shown are actives, neighbours in structure and some others; about 1.8% of the full set was active somewhere.

SMILES | CHRM4 agonist | CHRM4 antagonist | CHRM5 antagonist | CHRM5 PAM | M4 PAM | M5 ag
C#CC[N+]1(CC#Cc2ccccc2)CCCC1 | 1 | 2 | 0 | -13 | -5 | -7
O=C(Cn1c2ccccc2c2nc3n(c(=O)c21)CCS3)Nc1ccccc1C(F)(F)F | 4 | -7 | 8 | 19* | 10 | 11
CC(C)c1nnc(SCC(=O)NC2CCCCC2)n1C | 2 | -1 | -5 | -2 | 4 | -3
CCOC(=O)N1CCN(CC(=O)N2c3ccccc3Sc3ccccc32)CC1 | 4 | -16 | 1 | 1 | 2 | 14
Cc1cc(C)c(S(=O)(=O)NCc2cccs2)cc1C | 0 | -5 | -2 | -3 | 4 | -3
COc1ccc(C(C)(O)c2nc(-c3ccc(OC)c(OC)c3)cs2)cc1 (configuration not stated) | 1 | -17 | 3 | 3 | 25* | 0
CC[N+](C)(CC)CCOC(=O)C(O)(c1ccccc1)C1CCCCC1 (configuration not stated) | 0 | 99* | 98* | -18 | -18 | -2
Cc1ccc(NC(=O)C2CCN(S(=O)(=O)c3ccc4c(c3)NC(=O)C(C)S4)CC2)cc1Cl (configuration not stated) | 12 | 29* | 28* | -12 | -11 | -2
COc1ccc(C=O)c2[nH]c3c(Cl)ncnc3c12 | 0 | -8 | 8 | 3 | 3 | -2
Cc1ccc(/C=C2\CCC3=C2OC(N)=C(C#N)C3c2ccc(C)cc2)cc1 (configuration not stated) | 15 | 30* | 33* | -28 | 1 | 4
O=C(CSC1=NS(=O)(=O)c2cc(F)ccc2N1)NCc1ccccc1Cl | 0 | 1 | 6 | 3 | -3 | 1
O=C(CCSCc1ccccc1Cl)N1CCN(c2cccc(Cl)c2)CC1 | 0 | -17 | -11 | 0 | 23* | -1
COc1cc(NC(=O)COC(=O)c2ccccc2F)cc(OC)c1 | 1 | 29* | 1 | 4 | 3 | -2
C(=Cc1c[nH]c2ccccc12)c1nccc2ccccc12 | 4 | -6 | 22 | -4 | 2 | 10
CSc1ccccc1OCc1cc(C(=O)N2CCN3CCCC3C2)no1 (configuration not stated) | 1 | 1 | 14 | -2 | -4 | -7
CCCN(CCC)Cc1cc(=O)oc2cc3c(cc12)CCC3 | -1 | 2 | -1 | 2 | -9 | 2
COc1ccccc1/C=C/C(=O)OCCN1C(=O)c2ccccc2C1=O | 9 | 79* | 9 | -5 | -20 | -3
O=C(COC(=O)c1cc(=O)c2ccccc2o1)Nc1ccc2ccccc2c1 | 1 | -4 | 1 | -5 | 10 | -1
N#Cc1cc2ccccc2nc1SCc1ccccn1 | 52* | 6 | 17 | -17 | -13 | 18
CC(C)NC(=O)C1(C)CN(S(C)(=O)=O)CC(=O)N1Cc1cccs1 (configuration not stated) | 2 | -3 | -11 | 10 | 25* | 2
O=C(NC(=S)Nc1ccccc1N1CCCCC1)c1ccccc1 | 3 | 6 | -9 | 19* | 18* | 8
CN(C)CCOC1c2ccccc2CCc2ccc3ccccc3c21 (configuration not stated) | 6 | 12 | 33* | -30 | -12 | -17
Cc1cccc(NC2=C(C#N)C(=O)NC3(CCCC3)S2)c1 | 0 | -26 | -9 | 2 | 15* | 1
O=C(CN1CCCCC1)Nc1ccccc1Oc1ccccc1 | 0 | 5 | -1 | -4 | -1 | -20
COC(=O)C1(c2ccccc2)NC(c2cccs2)C2C(=O)N(C)C(=O)C21 (configuration not stated) | 0 | 6 | -4 | 0 | -3 | -5
SMILES | CHRM4 agonist | CHRM4 antagonist | CHRM5 antagonist | CHRM5 PAM | M4 PAM | M5 ag
C1CN(c2nc3nonc3nc2N2C[C@H]3CC[C@H]2C3)CCS1 | 1 | -4 | 10 | -6 | -4 | -3
O=[N+]([O-])c1ccc(O)c(/C=N/n2cnnc2)c1 | 3 | 10 | 2 | 5 | 5 | 2
CCCN(CC(=O)Nc1ccc(F)c(F)c1F)C(=O)C1CC(=O)N(Cc2ccccc2)C1 (configuration not stated) | 3 | -12 | 6 | 0 | 21* | -2
COC(=O)C1CCN(C(=O)/C=C/c2ccc3c(c2)OCO3)CC1 | 0 | 7 | 25 | -14 | -7 | -1
COc1ccc(N/C=C(\C#N)S(=O)(=O)c2ccc(Cl)cc2)c(OC)c1 | 5 | -3 | 10 | -4 | -7 | 4
Cc1nnc(SCC(=O)Nc2cccc(S(=O)(=O)N(C)c3ccccc3)c2)s1 | 13 | 25 | 31* | -18 | -8 | 8
COc1ccc(/C=C2\COc3ccccc3C2=O)cc1OC | 5 | 5 | 6 | -4 | -5 | -1
Cc1ccc2nc(-c3cccc(-c4cccc(Cl)c4)c3)c(NCc3ccccc3)n2c1 | 7 | 28* | 28* | -32 | -10 | -3
Cc1occc1C(=O)Nc1sc2c(c1C(N)=O)CCC(C(C)(C)C)C2 (configuration not stated) | 1 | 3 | -10 | 4 | 29* | 4
Cc1cc(SCC(=O)c2cccs2)n2nc(C)c(-c3ccc(Cl)cc3)c2n1 | 1 | -3 | 9 | 13 | 23* | 4
O=C(CN1CCN(c2cccc(Cl)c2)CC1)NC1CCCc2ccccc21 (configuration not stated) | 5 | 7 | -4 | 4 | 1 | -1
Cc1ccc(C2(C)NC(=O)N(CC(=O)N3CCc4ccccc43)C2=O)cc1 (configuration not stated) | 12 | -11 | 10 | -13 | 0 | 23
NC(=O)c1c(-c2ccc(Cl)cc2Cl)csc1NC(=O)Cc1ccccc1 | 9 | 3 | 38* | -19 | -25 | 0
O=C(O)c1ccccc1/C=N/NC(=S)NCc1ccccc1 | 3 | 5 | 32* | 34* | -3 | 3
CN(C)c1ccccc1-c1cc(NC=O)c2ncc(-c3cccc(C(F)(F)F)c3)n2c1 | 4 | -5 | -4 | 0 | 2 | 2
CCN1CCN(c2ccc(NC(=O)c3ccc(OC)c(S(=O)(=O)N4CCCC4)c3)cc2)CC1 | 0 | 13 | 22 | -19 | -1 | -10
CCN(CC)CCCCCOc1ccccc1OC | 2 | 7 | -2 | 2 | 2 | -5
CC1CCc2nc3ccccc3c(C(=O)OCC(=O)NC3CCS(=O)(=O)C3)c2C1 (configuration not stated) | 3 | 2 | 8 | 2 | 3 | 3
COc1ccc(/C=C/C(=O)OCC(=O)Nc2cc(C(N)=O)cc(C(N)=O)c2)cc1 | 0 | 0 | -13 | 18* | 5 | 0
CNC(=O)c1cc2cccc(OC)c2oc1=O | 1 | -6 | 0 | 2 | 6 | 1
